{
  "source": "ChEMBL document CHEMBL4613227",
  "about": "“Synthesis and evaluation of the HIF-1α inhibitory activity of 3(5)-substituted-4-(quinolin-4-yl)- and 4-(2-phenylpyridin-4-yl)pyrazoles as inhibitors of ALK5” (Bioorg Med Chem Lett, 2020)",
  "key": {"[1]": {"molecular_target": "Mitogen-activated protein kinase 14 (Homo sapiens, UniProt Q16539)", "sequence (Q16539 whole entry, the tested form may be a part)": "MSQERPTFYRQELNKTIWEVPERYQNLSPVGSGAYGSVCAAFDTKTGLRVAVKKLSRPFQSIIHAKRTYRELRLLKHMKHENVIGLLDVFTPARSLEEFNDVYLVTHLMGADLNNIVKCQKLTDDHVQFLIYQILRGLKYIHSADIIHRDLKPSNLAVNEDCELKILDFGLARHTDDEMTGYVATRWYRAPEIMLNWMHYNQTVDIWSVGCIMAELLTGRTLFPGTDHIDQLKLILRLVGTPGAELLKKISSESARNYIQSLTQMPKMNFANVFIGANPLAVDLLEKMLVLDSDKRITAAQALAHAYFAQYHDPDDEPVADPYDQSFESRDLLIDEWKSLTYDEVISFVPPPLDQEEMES", "assay": "Inhibition of recombinant human p38alpha expressed in Escherichia coli assessed as residual activity at 10 uM (reference value: 100 +/- 0.1%)", "method_in_brief": "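Single-point kinase screen at 10 μM, in duplicate; ALK5 as human GST-fusion from baculovirus/Sf9, p38α as untagged human protein from E. coli; residual activity relative to DMSO vehicle, mean ± SD of two independent experiments.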"}, "TGF-beta receptor type-1": {"molecular_target": "T1, TGF-beta receptor type-1 (Homo sapiens, UniProt P36897)", "T1 sequence (P36897 whole entry)": "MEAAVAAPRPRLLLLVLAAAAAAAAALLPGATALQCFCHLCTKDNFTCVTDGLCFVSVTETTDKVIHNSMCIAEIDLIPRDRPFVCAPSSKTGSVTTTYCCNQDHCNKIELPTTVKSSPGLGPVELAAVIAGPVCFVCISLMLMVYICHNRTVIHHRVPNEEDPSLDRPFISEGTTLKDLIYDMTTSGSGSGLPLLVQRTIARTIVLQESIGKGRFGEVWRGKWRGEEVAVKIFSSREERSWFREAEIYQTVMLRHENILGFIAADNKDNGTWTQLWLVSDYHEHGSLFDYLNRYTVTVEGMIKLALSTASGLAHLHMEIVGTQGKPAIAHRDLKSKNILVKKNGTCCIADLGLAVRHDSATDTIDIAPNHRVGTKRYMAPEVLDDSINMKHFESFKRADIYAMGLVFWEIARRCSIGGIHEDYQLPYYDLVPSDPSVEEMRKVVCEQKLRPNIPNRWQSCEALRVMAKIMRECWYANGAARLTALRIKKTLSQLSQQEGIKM", "assay": "Inhibition of recombinant GST-tagged human ALK5 expressed in baculovirus infected Sf9 insect cells", "method_in_brief": "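IC50 determination against ALK5 (human GST-fusion, Sf9 baculovirus) and p38α (untagged human, E. coli); values averaged from three independent experiments run in triplicate.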"}, "HCT-116 [2]": {"tested_on": "HCT-116", "assay": "Inhibition of hypoxia-induced HIF1alpha protein expression in human HCT116 cells incubated for 12 hrs under hypoxic condition by Western blot analysis", "format": "functional, cell-based", "method_in_brief": "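HCT116 held under normoxia or hypoxia 12 h with graded concentrations; nuclear extracts probed for HIF-1α by Western blot, Topo-I as loading control.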"}, "HCT-116 [3]": {"tested_on": "HCT-116", "assay": "Inhibition of TNFalpha-induced HIF1alpha expression in human HCT116 cells at 10 to 50 uM by Western blot analysis", "format": "functional, cell-based", "method_in_brief": "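HCT116 exposed to TNF 10 ng/mL for 24 h with graded concentrations; total protein blotted for HIF-1α, Topo-I reprobe as loading control.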"}, "HCT-116 [4]": {"tested_on": "HCT-116", "assay": "Inhibition of HIF1alpha accumulation in hypoxia-induced human HCT116 cells at 50 uM preincubated for 30 mins in presence of proteasome inhibitor MG-132 followed by compound addition and measured after 12 hrs under hypoxic condition by Western blot analysis", "format": "functional, cell-based", "method_in_brief": "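HCT116 pretreated with MG-132 (10 μM) 30 min, then compound (50 μM) under 1% O₂ for 12 h; nuclear HIF-1α by Western blot, Topo-I loading control.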"}, "HCT-116 [5]": {"tested_on": "HCT-116", "assay": "Induction of apoptosis in human HCT116 cells assessed as early apoptotic cells at 50 uM after 12 hrs by Annexin-V/PI-staining based flow cytometric analysis (reference value: 1%)", "format": "functional"}, "HCT-116 [6]": {"tested_on": "HCT-116", "assay": "Induction of apoptosis in human HCT116 cells assessed as late apoptotic cells at 50 uM after 12 hrs by Annexin-V/PI-staining based flow cytometric analysis (reference value: 0.2%)", "format": "functional"}, "HCT-116 [7]": {"tested_on": "HCT-116", "assay": "Induction of apoptosis in human HCT116 cells assessed as necrotic cells at 50 uM after 12 hrs by Annexin-V/PI-staining based flow cytometric analysis (reference value: 3.5%)", "format": "functional"}, "HCT-116 [8]": {"tested_on": "HCT-116", "assay": "Induction of apoptosis in human HCT116 cells assessed as viable cells at 50 uM preincubated for 12 hrs followed by TNF stimulation and measured after 24 hrs by Annexin-V/PI-staining based flow cytometric analysis (reference value: 92.4%)", "format": "functional", "conditions": "read-out: Activity"}, "HCT-116 [9]": {"tested_on": "HCT-116", "assay": "Induction of apoptosis in human HCT116 cells assessed as effect on cleaved caspase 8 expression at 50 uM after 12 hrs by Western blot analysis", "format": "functional, cell-based"}, "HCT-116 [10]": {"tested_on": "HCT-116", "assay": "Induction of apoptosis in human HCT116 cells assessed as effect on cleaved caspase 3 expression at 50 uM after 12 hrs by Western blot analysis", "format": "functional, cell-based"}, "HCT-116 [11]": {"tested_on": "HCT-116", "assay": "Induction of apoptosis in human HCT116 cells assessed as effect on cleaved caspase 8 expression at 50 uM preincubated for 12 hrs followed by TNF-stimulation and measured after 24 hrs by Western blot analysis", "format": "functional, cell-based", "method_in_brief": "(§1)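 HCT116 pretreated 12 h with 50 μM, then TNF (10 ng/mL) 24 h; whole cell extracts blotted for cleaved caspase-8, cleaved caspase-3, cleaved PARP, tubulin.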"}, "HCT-116 [12]": {"tested_on": "HCT-116", "assay": "Induction of apoptosis in human HCT116 cells assessed as effect on cleaved caspase-3 expression at 50 uM preincubated for 12 hrs followed by TNF-stimulation and measured after 24 hrs by Western blot analysis", "format": "functional, cell-based", "method_in_brief": "as §1"}, "HCT-116 [13]": {"tested_on": "HCT-116", "assay": "Induction of apoptosis in human HCT116 cells assessed as PARP cleavage at 50 uM after 12 hrs by Western blot analysis", "format": "functional, cell-based"}, "HCT-116 [14]": {"tested_on": "HCT-116", "assay": "Induction of apoptosis in human HCT116 cells assessed as PARP cleavage at 50 uM preincubated for 12 hrs followed by TNF-stimulation and measured after 24 hrs by Western blot analysis", "format": "functional, cell-based", "method_in_brief": "as §1"}, "HCT-116 [15]": {"tested_on": "HCT-116", "assay": "Down regulation of TNF-induced ICAM-1 protein expression in human HCT116 cells at 50 uM pretreated for 12 hrs followed by TNF stimulation and measured after 24 hrs by Western blot analysis", "format": "functional, cell-based", "method_in_brief": "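HCT116 pretreated 12 h with 50 μM, then TNF (10 ng/mL) 24 h; whole cell extracts immunoblotted for ICAM-1, MMP-9, VEGF with tubulin as loading reference.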"}, "HCT-116 [16]": {"tested_on": "HCT-116", "assay": "Down regulation of TNF-induced MMP9 mRNA expression in human HCT116 cells at 50 uM pretreated for 12 hrs followed by TNF stimulation and measured after 12 hrs by Western blot analysis", "format": "functional, cell-based", "conditions": "in the assay text read “RT-PCR analysis” for “Western blot analysis”", "method_in_brief": "(§2)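 HCT116 preincubated 12 h with graded concentrations, then TNF 10 ng/mL for a further 12 h; ICAM-1, VEGF, MMP-9 transcripts measured by RT-PCR, GAPDH for equal RNA loading.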"}, "HCT-116 [17]": {"tested_on": "HCT-116", "assay": "Down regulation of TNF-induced VEGF mRNA expression in human HCT116 cells at 50 uM pretreated for 12 hrs followed by TNF stimulation and measured after 12 hrs by Western blot analysis", "format": "functional, cell-based", "conditions": "in the assay text read “RT-PCR analysis” for “Western blot analysis”", "method_in_brief": "as §2"}, "HCT-116 [18]": {"tested_on": "HCT-116", "assay": "Antiproliferative activity against human HCT116 cells assessed as reduction in TNF-induced number of Edu positive cells at 50 uM pretreated for 12 hrs followed by TNF stimulation and measured after 30 mins by Edu-incorporation based fluorescence microscopic analysis", "format": "functional, cell-based", "method_in_brief": "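HCT116 cells pretreated 12 h (50 μM), then TNF 10 ng/ml for 30 min; EdU-labelled proliferating cells examined by fluorescence microscopy; mean ± SD of three independent experiments.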"}, "HCT-116 [19]": {"tested_on": "HCT-116", "assay": "Inhibition of colony formation in TNF-induced human HCT116 cells pretreated with compound for 12 hrs before TNF stimulation for 30 mins and followed by replacement of fresh medium incubated for 10 days by crystal violet staining based analysis", "format": "functional, cell-based", "method_in_brief": "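HCT116 treated 12 h (10, 30, 50 μM), then TNF 10 ng/ml 30 min; medium replaced, growth continued 10 days; crystal violet staining; mean ± SD of three independent experiments.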"}},
  "note": "Active and inactive are the calls of the source. The calls are words filed in the database; no cut-off is given here.",
  "data": [
    {"molecule": "Cc1cccc(-c2nn(CC(=S)Nc3cccc(C#N)c3)cc2-c2ccnc3ccccc23)n1", "values": [
      {"measurement": "Activity", "setting": "[1]", "value": 3, "unit": "%"},
      {"measurement": "IC50", "setting": "TGF-beta receptor type-1", "value": 69, "unit": "nM"},
      {"measurement": "inhibition", "setting": "HCT-116 [2]", "value": "Dose-dependent effect"},
      {"measurement": "inhibition", "setting": "HCT-116 [3]", "value": "Active"},
      {"measurement": "inhibition", "setting": "HCT-116 [4]", "value": "Active"},
      {"measurement": "Activity", "setting": "HCT-116 [5]", "value": 3.1, "unit": "%"},
      {"measurement": "Activity", "setting": "HCT-116 [6]", "value": 3.2, "unit": "%"},
      {"measurement": "Activity", "setting": "HCT-116 [7]", "value": 8.5, "unit": "%"},
      {"measurement": "viability at 50 µM", "setting": "HCT-116 [8]", "value": 86.8, "unit": "%"},
      {"measurement": "Activity", "setting": "HCT-116 [9]", "value": "Active"},
      {"measurement": "Activity", "setting": "HCT-116 [10]", "value": "Active"},
      {"measurement": "Activity", "setting": "HCT-116 [11]", "value": "Active"},
      {"measurement": "Activity", "setting": "HCT-116 [12]", "value": "Active"},
      {"measurement": "Activity", "setting": "HCT-116 [13]", "value": "Active"},
      {"measurement": "Activity", "setting": "HCT-116 [14]", "value": "Active"},
      {"measurement": "Activity", "setting": "HCT-116 [15]", "value": "Active"},
      {"measurement": "Activity", "setting": "HCT-116 [16]", "value": "Active"},
      {"measurement": "Activity", "setting": "HCT-116 [17]", "value": "Active"},
      {"measurement": "Activity", "setting": "HCT-116 [18]", "value": "Active"},
      {"measurement": "inhibition", "setting": "HCT-116 [19]", "value": "Dose-dependent effect"}
    ]}
  ]
}
